In brackets after ≈: the same amount, converted by molar mass.
Legend:
[1] = target: Cytochrome P450 2D6 (Homo sapiens, UniProt P10635); experiment: Inhibition of human CYP2D6; assay type: ADME
[2] = test system: Salmonella typhimurium; experiment: Genotoxicity in Salmonella typhimurium TA98 at =<5000 ug/plate in presence of metabolic activators by Ames test; assay type: toxicity, organism-based; conditions: salmonella enterica subsp. enterica serovar typhimurium
Procedure, shortened: (§1)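 Bacterial reverse mutation (Ames) test, Salmonella typhimurium TA98 and TA100, up to 5000 µg/plate, with and without metabolic activation.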

[3] = test system: Homo sapiens; experiment: Toxicity in normal healthy human assessed as occurence of adverse events at 200 to 1200 mg, po, administered as single dose; assay type: organism-based; conditions: in vivo
Procedure, shortened: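 Human subjects received single oral doses of 200, 600, 800 or 1200 mg and were monitored for clinically significant adverse events.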

[4] = test system: Salmonella typhimurium; experiment: Genotoxicity in Salmonella typhimurium TA98 at =<5000 ug/plate in absence of metabolic activators by Ames test; assay type: toxicity, organism-based; conditions: salmonella enterica subsp. enterica serovar typhimurium; procedure, shortened: as §1
[5] = Cmax in Sprague-Dawley rat at 4.4 mg/kg, po; assay type: ADME, organism-based; parameters: dose 4.4 mg/kg, route oral; conditions: in vivo
Procedure, shortened: (§2)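 Single IV (about 1 mg/kg) and oral (about 5 mg/kg) doses in rat, cynomolgus monkey and dog; CL, t1/2, Vss, Cmax, tmax, AUC and oral bioavailability F derived from plasma concentration-time data.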

[6] = Permeability across basolateral to apical side in human Caco2 cells at 3 uM; assay type: ADME, cell-based; conditions: Caco-2, read-out: permeability
Procedure, shortened: (§3)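 Caco-2 monolayer permeability at 3 µM, apical-to-basolateral and basolateral-to-apical, reported in nm/sec.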

[7] = Cmax in Beagle dog at 5.2 mg/kg, po; assay type: ADME, organism-based, Canis lupus familiaris; parameters: dose 5.2 mg/kg, route oral; conditions: in vivo; procedure, shortened: as §2
[8] = Clearance in Sprague-Dawley rat at 1 mg/kg, iv after 4 hrs; assay type: ADME, organism-based; conditions: in vivo
Procedure, shortened: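 Male Sprague-Dawley rats given 1 mpk IV in PEG400/ethanol (90:10); blood sampled at 5 and 30 min and 1, 2 and 4 h post-dose; clearance from plasma profile.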

[9] = Half-life in cynomolgus monkey at 1 mg/kg, iv; assay type: ADME, organism-based, Macaca fascicularis; conditions: in vivo; procedure, shortened: as §2
[10] = Protein binding in rat plasma; assay type: ADME, cell-free; conditions: read-out: PPB (converted)
[11] = Oral bioavailability in Sprague-Dawley rat at 4.4 mg/kg; assay type: ADME, organism-based; conditions: in vivo; procedure, shortened: as §2
[12] = AUC in cynomolgus monkey at 5 mg/kg, po; assay type: ADME, organism-based, Macaca fascicularis; conditions: in vivo; procedure, shortened: as §2
[13] = Permeability across apical to basolateral side in human Caco2 cells at 3 uM; assay type: ADME, cell-based; conditions: Caco-2, read-out: permeability; procedure, shortened: as §3
[14] = Volume of distribution at steady state in cynomolgus monkey at 1 mg/kg, iv; assay type: ADME, organism-based, Macaca fascicularis; conditions: in vivo, read-out: Vdss
[15] = Volume of distribution at steady state in Sprague-Dawley rat at 0.87 mg/kg, iv; assay type: ADME, organism-based; conditions: in vivo, read-out: Vdss
[16] = target: Cytochrome P450 3A4 (Homo sapiens, UniProt P08684); experiment: Inhibition of human CYP3A4; assay type: ADME
Cytochrome P450 3A4, sequence (P08684 whole entry): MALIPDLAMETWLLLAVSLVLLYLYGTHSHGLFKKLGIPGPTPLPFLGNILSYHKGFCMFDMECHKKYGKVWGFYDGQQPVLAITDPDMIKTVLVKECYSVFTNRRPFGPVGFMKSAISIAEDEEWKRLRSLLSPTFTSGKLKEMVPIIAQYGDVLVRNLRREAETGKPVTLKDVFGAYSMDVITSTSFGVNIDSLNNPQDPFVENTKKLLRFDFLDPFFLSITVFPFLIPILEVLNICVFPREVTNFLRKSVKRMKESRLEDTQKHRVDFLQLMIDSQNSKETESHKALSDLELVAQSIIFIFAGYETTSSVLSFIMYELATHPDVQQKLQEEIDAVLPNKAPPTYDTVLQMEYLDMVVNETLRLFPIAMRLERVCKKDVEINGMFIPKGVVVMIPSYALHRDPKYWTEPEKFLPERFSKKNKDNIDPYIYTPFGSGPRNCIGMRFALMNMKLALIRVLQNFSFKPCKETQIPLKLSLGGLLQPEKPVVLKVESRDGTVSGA

[17] = target: Cytochrome P450 2C9 (Homo sapiens, UniProt P11712); experiment: Inhibition of human CYP2C9; assay type: ADME
Cytochrome P450 2C9, sequence (P11712 whole entry): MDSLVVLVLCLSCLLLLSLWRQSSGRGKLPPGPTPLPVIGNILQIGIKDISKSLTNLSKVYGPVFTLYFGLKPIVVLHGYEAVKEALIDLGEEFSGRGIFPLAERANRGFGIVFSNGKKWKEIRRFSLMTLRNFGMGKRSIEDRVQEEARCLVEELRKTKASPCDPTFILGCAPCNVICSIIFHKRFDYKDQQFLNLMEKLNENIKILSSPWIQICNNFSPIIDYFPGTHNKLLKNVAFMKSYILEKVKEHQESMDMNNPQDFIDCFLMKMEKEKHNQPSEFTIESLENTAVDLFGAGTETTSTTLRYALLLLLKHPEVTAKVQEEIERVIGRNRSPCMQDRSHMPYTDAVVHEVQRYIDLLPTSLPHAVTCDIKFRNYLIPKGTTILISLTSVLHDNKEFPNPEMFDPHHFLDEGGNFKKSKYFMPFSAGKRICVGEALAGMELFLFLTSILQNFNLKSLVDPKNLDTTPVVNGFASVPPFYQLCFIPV

[18] = Drug metabolism in rat liver microsomes assessed as CYP-mediated metabolism by measuring compound half life; assay type: ADME
Procedure, shortened: (§4)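 Microsomal stability with NADPH (CYP-dependent) in rat, cynomolgus, dog and human microsomes; half-life in min.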

[19] = Half-life in Sprague-Dawley rat at 0.87 mg/kg, iv; assay type: ADME, organism-based; conditions: in vivo; procedure, shortened: as §2
[20] = Tmax in Beagle dog at 5.2 mg/kg, po; assay type: ADME, organism-based, Canis lupus familiaris; conditions: in vivo
[21] = target: T1, Nuclear receptor subfamily 1 group I member 2 (Homo sapiens, UniProt O75469); experiment: Transactivation of human PXR; assay type: ADME
T1 sequence (O75469 whole entry): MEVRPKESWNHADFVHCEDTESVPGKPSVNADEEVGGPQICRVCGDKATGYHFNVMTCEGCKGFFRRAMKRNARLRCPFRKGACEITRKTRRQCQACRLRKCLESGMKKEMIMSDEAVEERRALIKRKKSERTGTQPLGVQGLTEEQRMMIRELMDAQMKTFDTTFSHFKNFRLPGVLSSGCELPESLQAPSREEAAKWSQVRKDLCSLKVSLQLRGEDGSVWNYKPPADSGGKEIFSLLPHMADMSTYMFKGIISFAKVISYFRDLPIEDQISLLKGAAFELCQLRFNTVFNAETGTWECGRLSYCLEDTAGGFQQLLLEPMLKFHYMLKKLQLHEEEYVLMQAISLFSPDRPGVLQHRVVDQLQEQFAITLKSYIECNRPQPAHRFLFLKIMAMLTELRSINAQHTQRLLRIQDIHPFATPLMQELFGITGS
Procedure, shortened: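 Human PXR transactivation assay, with potency reported as EC20A and EC60A values.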

[22] = Drug metabolism in dog liver microsomes assessed as CYP-mediated metabolism by measuring compound half life; assay type: ADME, Canis lupus familiaris; procedure, shortened: as §4
[23] = test system: Salmonella typhimurium; experiment: Genotoxicity in Salmonella typhimurium TA100 at =<5000 ug/plate in presence of metabolic activators by Ames test; assay type: toxicity, organism-based; conditions: salmonella enterica subsp. enterica serovar typhimurium; procedure, shortened: as §1
[24] = Clearance in Sprague-Dawley rat at 0.87 mg/kg, iv; assay type: ADME, organism-based; conditions: in vivo; procedure, shortened: as §2
[25] = Ssolubility of the compound at pH 7.3; assay type: physicochemical; conditions: buffer
[26] = Half-life in Beagle dog at 1 mg/kg, iv; assay type: ADME, organism-based, Canis lupus familiaris; conditions: in vivo; procedure, shortened: as §2
[27] = test system: Salmonella typhimurium; experiment: Genotoxicity in Salmonella typhimurium TA100 at =<5000 ug/plate in absence of metabolic activators by Ames test; assay type: toxicity, organism-based; conditions: salmonella enterica subsp. enterica serovar typhimurium; procedure, shortened: as §1
[28] = Drug uptake in normal healthy human at 600 mg, po qd after 24 hrs; assay type: ADME, organism-based; conditions: in vivo, read-out: Drug uptake
Procedure, shortened: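 Healthy volunteers given 600 mg orally once daily; mean plasma concentration measured 24 h post-dose (C24h).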

Cytochrome P450 2D6, sequence (P10635 whole entry): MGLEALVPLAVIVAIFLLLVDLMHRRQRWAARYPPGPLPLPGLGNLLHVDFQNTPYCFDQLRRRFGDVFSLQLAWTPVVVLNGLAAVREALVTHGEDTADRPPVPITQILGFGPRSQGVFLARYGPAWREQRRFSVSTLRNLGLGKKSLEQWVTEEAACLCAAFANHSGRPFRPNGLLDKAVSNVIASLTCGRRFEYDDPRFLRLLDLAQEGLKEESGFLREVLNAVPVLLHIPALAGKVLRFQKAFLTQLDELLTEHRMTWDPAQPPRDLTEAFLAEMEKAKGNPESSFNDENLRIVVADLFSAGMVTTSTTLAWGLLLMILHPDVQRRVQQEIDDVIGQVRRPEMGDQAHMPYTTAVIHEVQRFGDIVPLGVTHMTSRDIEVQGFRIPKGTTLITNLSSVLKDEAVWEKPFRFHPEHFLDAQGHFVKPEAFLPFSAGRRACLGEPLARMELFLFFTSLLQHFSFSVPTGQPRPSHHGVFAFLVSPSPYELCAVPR

Q: For `CC1(C)OCCn2c1nc(C(=O)NCc1ccc(F)cc1)c(O)c2=O`, which IC50 [1] is on record?
A: The IC50 was greater than 40 µM.

Q: And the Activity [2]?
A: The Activity was “Non-Toxic”.

Q: What about the Activity [3] of the same compound?
A: The Activity was “Non-Toxic”.

Q: What about the Activity [4] of the same compound?
A: The Activity was “Non-Toxic”.

Q: And the Cmax [5]?
A: Its Cmax is 4.51 µM.

Q: And the Papp B→A at 3 µM [6]?
A: Its Papp B→A at 3 µM is 24 ×10⁻⁶ cm/s.

Q: What about the Cmax [7] of the same compound?
A: The Cmax was 72.8 µM.

Q: And the clearance [8]?
A: The clearance was 9.6 mL/min/kg.

Q: And the half-life [9]?
A: Its half-life is 6.5 h.

Q: What about the fraction unbound [10] of the same compound?
A: The fraction unbound was 0.063.

Q: What about the bioavailability [11] of the same compound?
A: The bioavailability was 86%.

Q: And the AUC [12]?
A: Its AUC is 19.2 µM·h.

Q: What about the Papp A→B at 3 µM [13] of the same compound?
A: Its Papp A→B at 3 µM is 33.4 ×10⁻⁶ cm/s.

Q: And the Vd [14]?
A: Its Vd is 0.87 L/kg.

Q: What about the Vd [15] of the same compound?
A: The Vd was 0.86 L/kg.

Q: And the IC50 [16]?
A: Its IC50 is greater than 40 µM.

Q: What about the IC50 [17] of the same compound?
A: The IC50 was greater than 40 µM.

Q: What about the half-life [18] of the same compound?
A: Its half-life is greater than 2 h.

Q: And the half-life [19]?
A: Its half-life is 4 h.

Q: What about the Tmax [20] of the same compound?
A: The Tmax was 0.25 h.

Q: And the EC50 [21]?
A: Its EC50 is greater than 50 µM.

Q: And the EC20 ([21]; human)?
A: Its EC20 is greater than 50 µM.

Q: And the EC60 ([21]; human)?
A: Its EC60 is greater than 50 µM.

Q: And the half-life [22]?
A: The half-life was 1.78 h.

Q: What about the Activity [23] of the same compound?
A: The Activity was “Non-Toxic”.

Q: What about the clearance [24] of the same compound?
A: The clearance was 9.7 mL/min/kg.

Q: And the solubility [25]?
A: The solubility was 63 µg/mL (≈ 181 µM).

Q: And the half-life [26]?
A: Its half-life is 6 h.

Q: What about the Activity [27] of the same compound?
A: Its Activity is “Non-Toxic”.

Q: And the concentration at 24 h [28]?
A: Its concentration at 24 h is 340 ng/mL.

— ChEMBL document CHEMBL4118197, “The discovery and preclinical evaluation of BMS-707035, a potent HIV-1 integrase strand transfer inhibitor” (Bioorg Med Chem Lett, 2018)
